Kir21 block = inhibitors of mouse Kir2.1 inward-rectifier potassium channel. Inward rectifier potassium channel 2 (Mus musculus), P35561. HEK293-Kir2.1, FluxOR thallium flux fluorescence; stronger effect = lower value. B-score at 10 µM. 0.85% of 310,000 active;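 active = fluorescence ratio B-score at or below minus 3 SD of library scores, with starting-brightness B-score within 2 SD, cut at about -4.2 in these data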;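 note: channel flux triggered by added potassium and thallium sulfate stimulus; B-score of peak minus minimum fluorescence over baseline after thallium stimulus; more negative B-score means stronger Kir2.1 block with less thallium influx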
KCNK3 block = human KCNK3 channel inhibitors, primary screen, CHO cells, FluxOR thallium flux, B-score; B-score at 10 µM; 0.84% of 340,000 active; AID 602410, 2012; Potassium channel subfamily K member 3 (Homo sapiens), O14649; FluxOR fluorescence; stronger effect = lower value;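 active = B-score under library mean minus 4 SD, starting fluorescence ratio at most library mean plus 5 SD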;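 note: more negative B-score means stronger inhibition of thallium flux through KCNK3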
hERG rescue = hERG rescue from dofetilide block, primary screen, cell-based, CHO-hERG, FluxOR thallium flux, dofetilide IC70; Voltage-gated inwardly rectifying potassium channel KCNH2 (Homo sapiens), Q12809; dofetilide IC70 present; 0.51% of 310,000 active; activation (rescue from dofetilide block), less the hit threshold, % at 10 µM;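 active = activation above the mean of controls blocked by dofetilide plus 5 SD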;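 note: thallium influx through hERG after potassium depolarization seen as dye fluorescence rise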
KCNK9 block = KCNK9 potassium channel inhibitors, primary screen, HEK293 cells, thallium flux; FluxOR thallium flux fluorescence; stronger effect = lower value; 1.2% of 310,000 active; Potassium channel subfamily K member 9 (Homo sapiens), Q9NPC2; B-score at 10 µM;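 active = ratio B-score over 3 SD below the library mean, with starting fluorescence within 5 SD of its mean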;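 note: negative B-score means less thallium flux so channel inhibition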
KCNQ1 block = inhibitors of human KCNQ1 channel, primary screen, cell-based, thallium flux, high-throughput. Potassium voltage-gated channel subfamily KQT member 1 (Homo sapiens), P51787. CHO-K1 KCNQ1, FluxOR thallium flux fluorescence; stronger effect = higher value. B-score at 10 µM. 1.3% of 310,000 active;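 active = compounds whose thallium flux B-score, printed positive for inhibition, exceeds three library SD while starting fluorescence stays within three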;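 note: channel opened by potassium depolarization with thallium stimulus after 20 min compound exposure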
Target sequence (P51787 whole entry, looked up): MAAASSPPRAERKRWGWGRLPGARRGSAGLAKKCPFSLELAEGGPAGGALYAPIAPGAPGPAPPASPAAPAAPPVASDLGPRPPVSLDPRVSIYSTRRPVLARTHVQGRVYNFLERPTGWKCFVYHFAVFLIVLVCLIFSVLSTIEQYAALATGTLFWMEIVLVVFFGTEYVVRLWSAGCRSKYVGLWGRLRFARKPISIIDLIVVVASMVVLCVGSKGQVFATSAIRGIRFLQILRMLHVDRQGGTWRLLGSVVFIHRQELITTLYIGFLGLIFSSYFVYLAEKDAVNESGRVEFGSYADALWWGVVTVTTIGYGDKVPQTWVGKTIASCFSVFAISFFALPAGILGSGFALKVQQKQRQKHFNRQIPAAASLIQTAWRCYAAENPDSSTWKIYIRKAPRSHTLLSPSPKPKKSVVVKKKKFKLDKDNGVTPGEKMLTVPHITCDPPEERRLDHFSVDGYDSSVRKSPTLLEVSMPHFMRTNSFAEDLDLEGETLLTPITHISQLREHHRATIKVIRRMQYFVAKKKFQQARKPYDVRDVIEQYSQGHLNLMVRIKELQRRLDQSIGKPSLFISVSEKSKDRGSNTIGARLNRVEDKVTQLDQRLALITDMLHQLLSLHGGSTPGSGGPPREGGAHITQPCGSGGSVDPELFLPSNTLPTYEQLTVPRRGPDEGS
KCNQ1 pot = potentiators or activators of KCNQ1 channel, primary screen, cell-based, thallium flux, high-throughput. CHO-K1 KCNQ1, thallium flux FluxOR fluorescence; stronger effect = higher value. 0.35% of 310,000 active. B-score at 10 µM. Potassium voltage-gated channel subfamily KQT member 1 (Homo sapiens), P51787;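 active = fluorescence ratio B-score, a plate-corrected score, at least three library SD, with initial intensity B-score within 5 SD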
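assay system = CHO-K1 cells stably expressing KCNQ1 | medium = assay buffer, equal DMSO in all wells | timing = 37 °C overnight plating, 90-min dark dye load, 20-min compound pretreatment | measured by = kinetic FluxOR thallium fluorescence, 10-s 1-Hz baseline, 110-s post-stimulus read | measure = fluorescence change relative to baseline, converted to B score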
KCNK9 block conf = KCNK9 potassium channel inhibitors, confirmation, HEK293 cells, thallium flux, duplicate. shares compounds with KCNK9 block. FluxOR thallium flux fluorescence. inhibition, % at 10 µM. 43% of 4,900 active;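 active = thallium signal inhibited by more than 5 SD of the compound-free buffer control wells, on both duplicate plates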
Kir21 sel = mouse Kir2.1 channel inhibition, confirmation, selectivity assay for KCNK9 modulator project, cell-based, HEK293, thallium flux. inhibition, % at 10 µM. 4% of 4,900 active. AID 492993, 2010. shares compounds with KCNK9 block. Kir2.1 cells, FluxOR thallium flux fluorescence;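 active = thallium signal drop more than 5 SD beyond the mean of the no-compound control wells, seen in both duplicate plates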;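 note: signal is fluorescence rise after thallium addition divided by baseline fluorescence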
HEK293 Tl ctr = thallium flux in non-induced HEK293 cells, confirmation, counter-screen for KCNK9 inhibitor project, cell-based, second counter screen, non-induced KCNK9-HEK293; AID 492997, 2010; shares compounds with KCNK9 block; FluxOR thallium flux; 40% of 4,900 active; inhibition, % at 10 µM;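 active = thallium signal drop beyond 5 SD of the untreated control mean, on both duplicate plates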
KCNK3 confirm = retest of human KCNK3 channel inhibitors, confirmation, CHO cells, FluxOR thallium flux, triplicate | 99% of 2,400 active | ratio percent of control, % at 10 µM | shares compounds with KCNK3 block | FluxOR fluorescence; 0% buffer, 100% carvedilol maximal block;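 active = ratio percent of control, averaged over triplicates, above buffer control mean plus 5 SD, cut at about 64% in these data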;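 note: ratio is the fluorescence rise from min to max over baseline after thallium stimulus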
KCNK3 noninduced = thallium flux inhibition in non-induced cells, primary screen, counter-screen for KCNK3 inhibitor project, cell-based, non-induced KCNK3 line, FluxOR thallium, triplicate; shares compounds with KCNK3 block; non-induced KCNK3 parental cells; stronger effect = lower value; thallium flux ratio (lower = more inhibition) at 10 µM; 40% of 2,400 active; AID 651747, 2012;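 active = thallium flux ratio, averaged over three wells, more than 5 SD below the buffer control mean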;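 note: host cells are CHO cells without KCNK3 induction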
Each line names hits and unclear results; the compound was inactive in the other large screens (follow-up assays come after a bar, where shown). Most compounds without a hit are left out; they make up all but 3.7% or so of the library.

N#Cc1c(-c2ccccc2)c(-c2ccccc2)n(Cc2ccco2)c1NC(=O)c1cccs1	KCNK3 block -13, KCNK9 block -13, KCNQ1 block 6 | KCNK9 block conf 58% | Kir21 sel inactive | HEK293 Tl ctr 42% | KCNK3 confirm 112 | KCNK3 noninduced inactive
CCCOC(=O)c1ccc(NC(=O)CN(C)Cc2cccs2)cc1	KCNK3 block -10, KCNK9 block -12 | KCNK9 block conf 50% | Kir21 sel inactive | HEK293 Tl ctr inactive | KCNK3 confirm 94 | KCNK3 noninduced inactive
CC1CC(C)CN(S(=O)(=O)c2ccc(Oc3ccc([N+](=O)[O-])cc3)cc2)C1 (stereo unspecified)	none | KCNK9 block conf inactive | Kir21 sel inactive | HEK293 Tl ctr inactive
Cc1cccc(N2CCN(C3CCCCC3NS(=O)(=O)c3ccccc3)CC2C)c1 (stereo unspecified)	KCNK3 block -9.2, KCNK9 block -15 | KCNK9 block conf 44% | Kir21 sel inactive | HEK293 Tl ctr 45% | KCNK3 confirm 115 | KCNK3 noninduced 0.15
CN(c1ccccc1)S(=O)(=O)c1cccc2ccccc12	KCNK3 block -10, KCNK9 block -9 | KCNK9 block conf 39% | Kir21 sel inactive | HEK293 Tl ctr 30% | KCNK3 confirm 113 | KCNK3 noninduced inactive
O=C(Nc1ccc(Cl)cc1Cl)c1ccc(-c2ccccc2)cc1	none
Cc1ccc(SCc2cc(=O)[nH]c(Nc3nc(C)c4ccccc4n3)n2)cc1	none | KCNK9 block conf inactive | Kir21 sel inactive | HEK293 Tl ctr inactive
N#Cc1cc2c(nc1SCC(O)CS(=O)(=O)Cc1ccc(Cl)cc1)CCCC2 (stereo unspecified)	KCNK3 block -11 | KCNK3 confirm 109 | KCNK3 noninduced 0.15
Cc1ccc(/C=N/NC(=O)CCn2nc(C)cc2C)c(C)c1	none
CCCCOC(=O)CSC(=S)N(C)Cc1cccs1	none | KCNK9 block conf inactive | Kir21 sel inactive | HEK293 Tl ctr inactive
CC(C)CCN(C(=S)Nc1cccc(F)c1)C(C)c1cccs1 (stereo unspecified)	KCNK3 block -13.8, KCNK9 block -10.2 | KCNK9 block conf 50.5% | Kir21 sel inactive | HEK293 Tl ctr 50.5% | KCNK3 confirm 118.7 | KCNK3 noninduced 0.152
Cc1ccc(NC(=O)c2cc(C)n(-c3ccccc3)c2C)cc1	none | KCNK9 block conf inactive | Kir21 sel inactive | HEK293 Tl ctr inactive
CCn1cc(C(=O)NCCc2ccc(OC)cc2)c(=O)c2ccc(C)nc21	none
CCN(Cc1ccccc1)S(=O)(=O)c1ccc(C(=O)N(CCCN(C)C)c2nc3ccc(F)cc3s2)cc1	none
COc1ccccc1C(=O)Nc1ccc(C(=O)c2ccccc2)cc1	KCNK3 block -13, KCNK9 block -12.3 | KCNK9 block conf 61.0% | Kir21 sel inactive | HEK293 Tl ctr inactive | KCNK3 confirm 127.3 | KCNK3 noninduced 0.132
Cc1ccc(Nc2c(-c3ccccc3O)nc3cnccn23)cc1	KCNK3 block -9.2 | KCNK3 confirm 115 | KCNK3 noninduced 0.13
O=C1OC(c2cccs2)=N/C1=C\c1ccc(-c2ccccc2Cl)o1	KCNK9 block -7.9 | KCNK3 confirm 141 | KCNK3 noninduced 0.11
O=C(Nc1ccccc1N1CCN(C(=O)c2ccccc2)CC1)c1ccc(Cl)cc1	KCNK3 block -15.1, KCNK9 block -13.4 | KCNK9 block conf 37.0% | Kir21 sel inactive | HEK293 Tl ctr inactive | KCNK3 confirm 113.0 | KCNK3 noninduced inactive
CC(=O)c1cccc(NC(=O)C(C)N2CCc3ccccc3C2)c1 (stereo unspecified)	none
COc1ccc(OC)c(NC(=O)c2ccc3c(c2)OCO3)c1	none
CN(CC(=O)Nc1cc(Cl)cc(Cl)c1)Cc1cccs1	KCNK3 block -13, KCNK9 block -14 | KCNK9 block conf 63% | Kir21 sel inactive | HEK293 Tl ctr 44% | KCNK3 confirm 122 | KCNK3 noninduced 0.16
COC(=O)c1ccccc1NC(=O)N1CCc2ccc(NC(=O)c3ccccn3)cc2C1	KCNK9 block -8.3 | KCNK9 block conf 42% | Kir21 sel inactive | HEK293 Tl ctr 26% | KCNK3 confirm 134 | KCNK3 noninduced 0.16
C=CCSc1nc(N)c(C(=O)Nc2ccccc2OC)cc1C(=O)Nc1ccccc1	KCNK3 block -11, KCNK9 block -8.7 | KCNK9 block conf 27% | Kir21 sel inactive | HEK293 Tl ctr inactive | KCNK3 confirm 107 | KCNK3 noninduced inactive
O=C(COC(=O)C1CC1)NCCc1ccccc1	none (no result: Kir21 block, hERG rescue, KCNK9 block, KCNQ1 block, KCNQ1 pot)
C=C(C)COc1ccc(-c2ncnc(C(F)(F)F)c2-c2ccccc2)c(O)c1	none
COc1nnc(-c2ccc(N3CCCCC3)c(NC(=O)C3CCCCC3)c2)c2ccccc12	KCNK3 block -11, KCNK9 block -15, KCNQ1 block 12 | KCNK9 block conf 52% | Kir21 sel inactive | HEK293 Tl ctr inactive | KCNK3 confirm 125 | KCNK3 noninduced 0.14
COc1ccc(-c2nc(-c3ccc(O)cc3O)cs2)cc1OC	KCNK3 block -12, KCNK9 block -13 | KCNK9 block conf 50% | Kir21 sel inactive | HEK293 Tl ctr inactive | KCNK3 confirm 124 | KCNK3 noninduced inactive
COc1cccc(C(=O)Nc2nc(-c3ccc4c(c3)OCO4)cs2)c1	KCNK3 block -10, KCNK9 block -9 | KCNK9 block conf 26% | Kir21 sel inactive | HEK293 Tl ctr 26% | KCNK3 confirm 121 | KCNK3 noninduced 0.14
O=C(O)CN1C(=O)/C(=C\c2cccc(OCc3ccccc3F)c2)SC1=S	none | KCNK9 block conf inactive | Kir21 sel inactive | HEK293 Tl ctr inactive
Cc1cccn2c(=O)c(/C=C(\C#N)C(N)=O)c(N3CCN(c4cccc(Cl)c4)CC3)nc12	KCNK3 block -10, KCNK9 block -7.2 | KCNK3 confirm 102 | KCNK3 noninduced inactive
COc1ccccc1NC(=O)C(C)OC(=O)CCSc1ccc(F)cc1 (stereo unspecified)	KCNK9 block -16 | KCNK9 block conf 62% | Kir21 sel inactive | HEK293 Tl ctr 30% | KCNK3 confirm 120 | KCNK3 noninduced inactive
